This sample holds only a part of the variants without activity.
B1: tRNA (parent)
chain: GUUCCGUUGGCGUAAUGGUAACGCGUCUCCCUCCUAAGGAGAAGACUGCGGGUUCGAGUCCCGUACGGAACG

Variants of: B1
Assay: yeast fitness relative to wild type (ratio to wild type); higher = fitter; tRNA-Arg(CCU), competitive growth, 37 C, YPD
Procedure, shortened: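 Changes in genotype frequencies gave Darwinian fitness relative to wild type. Frequencies were read by 100-nucleotide paired-end sequencing of gene amplicons before and after pooled Saccharomyces cerevisiae strains, carrying tRNA-Arg(CCU) gene variants at the native locus, were competed in YPD at 37°C for 24 hours in six replicates. A genotype was kept only with ≥ 100 starting reads, and estimates < 0.5 were set to 0.5.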

Variant	yeast fitness
GUUCCGUUGGCAUAAUGGUAACGCGUCUCCCUUCUAAGGACAAGACUGCGGGUUCGAGUCCCGUACGGAACG [G12A C33U G41C]	≤ 0.5
GUUCCGUUGGCAUAAUCGUAACGCGUCUCCCUCCUAAGGAGAAGACUGCGGGUUCGAGUCCCGUAUGGAACG [G12A G17C C66U]	≤ 0.5
GUUCCGUUGGCAUAAUGGUAACCCGUCUCCCUCCUAAGGAGAAGACUGAGGGUUCGCGUCCCGUACGGAACG [G12A G23C C49A A57C]	≤ 0.5
GUUCCGUUGGCAUAAUGGUAACGCGUCUCCCUCCUAAGGAGAAGACUGCGGGUUUGAGUCCCGUAGGGAACG [G12A C55U C66G]	0.569
GUUCCGUUGGCAUAAUAGUAACGCGUCUUCCUCCUAAGGAGAAGACUGCGGGUUCGAGUCCCGUACGGAACG [G12A G17A C29U]	≤ 0.5
GUUCCGUUGGCAUAAUGGUAACGCGUCUCCCUCCUAAGGAGAAGACUGGGGGUUCGAGUCCCGUACGGCACG [G12A C49G A69C]	0.551
GUUCCGUUGGCAUAAUGGUAACCCGUCUCCCUCCUAAGGAGAAGACUGCGGGUUGGAGUCCCGUACGGCACG [G12A G23C C55G A69C]	0.561
GUUCCGUUGGCAUAAUGAUAUCGCGUCUCCCUCCUAAGGAAAAGAUUGCGGGUUCGAGUCCCGUACGGAACG [G12A G18A A21U G41A C46U]	0.535
GUUCCGUUGGCAUAAUGCUAACGCGUCUCCCUCCUAAGGAGAAGACUGCGGGUUCGAGUCCUCUACGGACCG [G12A G18C C62U G63C A70C]	≤ 0.5
GUUCCGUUGGCAUAAUGGUAACGCGUCUCCCUCCUAAGGAGAAGACUGUGGGUUCGAGUCCCGUACCGGACG [G12A C49U G67C A69G]	≤ 0.5
GUUCCGUUGGCAUAAUGGUAACGCGUCUCCCUCAUAAGGAGAGGACUGCGGGUUCGAGUCCCGUACGGAACG [G12A C34A A43G]	0.531
GUUCCGUUGGCAUAAUGGUAACGCGUCUCCUUCCUAAGGAAAAGACUGCGGGUUCGAGUCCCGUACGGAACG [G12A C31U G41A]	0.686
GUUCCGUUGGCAUAAUGGUAACCCGUCUCCCUCCUAAGGAGAAGACUGCGGGUUCGAGUCGCGUACGGAACG [G12A G23C C61G]	≤ 0.5
GUUCCGUUGGCAUAAUGGUAACGCGUCUCCCUCCUAAGGAGAAGACUGCGGGUUCGAGUCCCGUAUGGAACG [G12A C66U]	0.834
GUUCCGUUGGCAUAAUGGUAACGCGUCUCCCUCCUAAGGAGAAGACUGCGGGUUCGAGUCCCGUAAGGAACG [G12A C66A]	0.654
GUUCCGUUGGCAUAAUGGUAACGCGUCUCCCUCCUAAGGAGAAGACUGCGGGUUCGAGUCCCGUAGGGAACG [G12A C66G]	0.79
GUUCCGUUGGCAUAAUGGUAACGCGUCUCCCUCCUAAGGAGAAGACUGAGGGUUCGAGUCCCGUACGGAACG [G12A C49A]	0.67
GUUCCGUUGGCAUAAUGGUAACGCGUCUCCCUCCUAAGGAGAAGACUGGGGGUUCGAGUCCCGUACGGAACG [G12A C49G]	0.943
GUUCCGUUGGCAUAAUAAUAACGCGUCUCCCUCCUGAGGAGUAGAUUGCGGGUUUGAGUCCCGUACGGAACG [G12A G17A G18A A36G A42U C46U C55U]	0.581

Variant	yeast fitness
GUUCCGUUGGCAUAAUGGUAACGCGUCUCCCUCCUAAGGAGAAGACUGAGGCUUCGAGUCCCGUACGGAACG [G12A C49A G52C]	≤ 0.5
GUUCCGUUGGCAUAAUGGUAACGCGUCUCCCUCCUAAGGAGAAGAUUGCGGGUUCGAGUCCCGUUCGGAACG [G12A C46U A65U]	0.998
GUUCCGUUGGCAUAAUGGUAACGCGUCUCCCUCCUAAGGAGAAGACUGUGGGUUCAAGUCGCGUACGGAACG [G12A C49U G56A C61G]	≤ 0.5
GUUCCGUUGGCAUAAUGCUAACGCGUCUCCCUCCUCAGGAGAAGACUGCGGGUUCGAGUCCCGUACGGAACG [G12A G18C A36C]	0.537
GUUCCGUUGGCAUAAUGAUAUCGCGUCUCCCUCCUAAGGAAAAGACUGCGGGUUCGAGUCCCGUACGGAACG [G12A G18A A21U G41A]	0.877
GUUCCGUUGGCAUAAUGGUAACACGUCUCCCUCCGGAGGAGAAGAUUGCGGGUUCGUGUCCCGUACGGAACG [G12A G23A U35G A36G C46U A57U]	≤ 0.5
GUUCCGUUGGCAUAAUGGUAACGCGUCUCCCUGCUAAGCAGAAGACUGCGGGUUCGAGUCCCGUACGGCACG [G12A C33G G39C A69C]	≤ 0.5
GUUCCGUUGGCAUAAUGGUAACGCGUCUCCCUCCUAAGCAGAAGACUGCGGGUUCGAGUCCCGUAUGGAACG [G12A G39C C66U]	0.572
GUUCCGUUGGCAUAAUGGUAACCCAUCUCCCUCCUAAGGAGAAGACUGCGGGUUCGAGACCCAUACGGAACG [G12A G23C G25A U59A G63A]	≤ 0.5
GUUCCGUUGGCAUAAUGGUAACGCGUCUCCCUCCUAAGGAGAAGAUUGCGGGUUCGAGUCCCGUACGGAACG [G12A C46U]	0.9
GUUCCGUUGGCAUAAUGAUAACGCGUCUCCCUCCUAAGGAGAAGACUGCGGGUUCGAGUCGCGUACGGAGCG [G12A G18A C61G A70G]	0.682
GUUCCGUUGGCAUAAUGGUAACGCGUCUCCCUCCUAAGGAGAAGAUUGCGCGUUCGAGUCCCGUACGGAUCG [G12A C46U G51C A70U]	0.534
GUUCCGUUGGCAUAAUGGUAACGCGUCUCCCUCCUAAGGAGAAGACUGCGGGUUCGAGUCCUGUACGGAGCG [G12A C62U A70G]	0.69
GUUCCGUUGGCAUAAUGGUAACGCGUCUCCCUCCUAAGGAGAAGACUGCGGGUUAGAGUCCCGUACAGAGCG [G12A C55A G67A A70G]	≤ 0.5
GUUCCGUUGGCAUAAUGGUAACCAAUCUCCCUCCUAAGGAGAAGACUGCGGGUUCGAGUCCCGUACGGAACG [G12A G23C C24A G25A]	≤ 0.5
GUUCCGUUGGCAUAAUUGUAACGCGUCUCCCUCCUAAGGAGAAGACUGGGGGUUCGAGUUCCGUACGAAACG [G12A G17U C49G C60U G68A]	≤ 0.5
GUUCCGUUGGCAUAAUGCUAACGCGUCUCCCUCCUAAGGAGUAGACUGCGGGUUCGAAUCCCGUACGAAACG [G12A G18C A42U G58A G68A]	≤ 0.5
GUUCCGUUGGCAUAAUGUUAACGCGUCUCCCUCCUAAGAAGAAGACUGCGGGUUCGAGUCCCGUACGGAACG [G12A G18U G39A]	≤ 0.5
GUUCCGUUGGCAUAAUGGUAACGCGUCUCCCUCCUAAGGAGAAGACUGCGGGUUCGAGUCACGUUCGGAACG [G12A C61A A65U]	≤ 0.5

— the RNAGym collection of RNA variant scans (doi:10.1126/science.aae0568)
